Laboratory results as given in ChEMBL document CHEMBL1144988, “Stereoselective preparation of N-[(R,R)-(E)-1-(3,4-dichlorobenzyl)-3- (2-oxoazepan-3-yl)carbamoyl]allyl-N-methyl-3,5-bis(trifluoromethyl)benzamide, a potent and orally active dual neurokinin NK(1)/NK(2) receptor antagonist” (J Med Chem, 2003).
Where “and” joins values, the source holds several entries; their conditions need not be identical. Equal values may be shown once.

What was measured:
[1] = biological target: Substance-P receptor (Homo sapiens, UniProt P25103); assay: In vitro binding affinity towards Human Tachykinin receptor 1
Sequence of Substance-P receptor (Homo sapiens, UniProt P25103) (P25103 whole entry): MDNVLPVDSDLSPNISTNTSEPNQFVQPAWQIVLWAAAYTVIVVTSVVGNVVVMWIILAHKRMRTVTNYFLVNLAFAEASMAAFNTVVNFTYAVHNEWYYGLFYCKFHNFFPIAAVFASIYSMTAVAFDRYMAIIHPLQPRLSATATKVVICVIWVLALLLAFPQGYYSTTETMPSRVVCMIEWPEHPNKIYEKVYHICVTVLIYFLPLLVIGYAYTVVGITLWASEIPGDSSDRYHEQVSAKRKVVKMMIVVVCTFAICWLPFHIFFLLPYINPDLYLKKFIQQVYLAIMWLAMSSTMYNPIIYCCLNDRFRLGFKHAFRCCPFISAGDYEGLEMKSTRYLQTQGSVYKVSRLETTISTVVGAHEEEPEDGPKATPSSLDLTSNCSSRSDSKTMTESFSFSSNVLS
In short: (§1)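 Membranes from CHO cells expressing cloned human NK1 receptor, incubated with 3H-[Sar9,Met(O2)11]SP (0.5 nM final) in 20 mM HEPES, 1 mM MnCl2, pH 7.4, for 60 min at 28 °C. Nonspecific binding was defined with Sar9SP. Bound radioactivity was collected by filtration, washed with ice-cold 50 mM Tris pH 7.4, then counted by scintillation.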

[2] = biological target: T1, Substance-K receptor (Homo sapiens, UniProt P21452); assay: In vitro binding affinity towards Human Tachykinin receptor 2
T1 sequence (P21452 whole entry): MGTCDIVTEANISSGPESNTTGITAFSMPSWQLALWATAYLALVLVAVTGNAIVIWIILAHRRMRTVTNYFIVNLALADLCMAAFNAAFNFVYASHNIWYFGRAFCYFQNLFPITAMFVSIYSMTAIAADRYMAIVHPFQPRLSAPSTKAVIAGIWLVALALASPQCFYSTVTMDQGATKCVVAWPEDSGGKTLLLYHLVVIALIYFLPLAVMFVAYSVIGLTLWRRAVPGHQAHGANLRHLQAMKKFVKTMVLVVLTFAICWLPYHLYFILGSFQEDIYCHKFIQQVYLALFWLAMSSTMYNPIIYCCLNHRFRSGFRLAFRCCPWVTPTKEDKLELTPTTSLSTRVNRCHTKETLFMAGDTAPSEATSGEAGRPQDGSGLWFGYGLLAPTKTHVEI
In short: as §1, with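 “NK2” for “NK1”, “125I-neurokinin A (1.4” for “3H-[Sar9,Met(O2)11]SP (0.5”, “NKA.” for “Sar9SP.”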

[3] = Bioavailability in guinea pig (dose 10 mg/kg p.o.); format: ADME, organism-based, Cavia porcellus; details: in vivo, po
In short: (§2)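 Guinea pigs given a single oral dose of 10 mg/kg (n = 7) as a microemulsion (2% DMSO/20% Sandimmon placebo/78% saline) or as a cremophor/2% DMSO formulation. Food was withdrawn up to 18 h predose, and animals carried heparin-flushed cannulas. Blood was sampled at 60, 120, 240, 360, 480, 720 and 1440 min. The read-outs were t1/2, Cmax, AUC0–24h and bioavailability.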

[4] = biological target: T2, Substance-K receptor (Cavia porcellus, UniProt Q64077); assay: In vitro relative antagonist potency towards guinea pig Tachykinin receptor 2; format: functional; details: read-out: pA2 (converted)
T2 sequence (Q64077 whole entry): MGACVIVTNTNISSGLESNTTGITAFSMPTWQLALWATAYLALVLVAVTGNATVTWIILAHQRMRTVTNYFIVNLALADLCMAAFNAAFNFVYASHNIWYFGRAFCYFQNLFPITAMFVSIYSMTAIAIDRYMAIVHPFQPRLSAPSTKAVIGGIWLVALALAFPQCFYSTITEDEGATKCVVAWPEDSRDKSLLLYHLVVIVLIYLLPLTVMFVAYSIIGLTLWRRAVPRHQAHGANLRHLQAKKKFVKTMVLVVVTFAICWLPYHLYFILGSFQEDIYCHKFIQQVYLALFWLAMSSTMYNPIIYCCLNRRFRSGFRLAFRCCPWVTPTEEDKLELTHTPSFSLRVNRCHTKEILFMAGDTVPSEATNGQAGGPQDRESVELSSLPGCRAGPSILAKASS

[5] = Area Under the concentration-time curve from zero time to 24 hr in guinea pig when given at a dose of 3 mg/kg intravenously; format: ADME, organism-based, Cavia porcellus; set-up: time < 24 hr, dose 3 mg/kg, route intravenous; details: in vivo, iv
In short: (§3)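 Guinea pigs given 3 mg/kg iv via the jugular vein (n = 6) in a cremophor formulation, with cannulas flushed with heparinized saline. Blood was sampled at 5, 30, 60, 120, 240, 360, 720 and 1440 min. The read-outs were terminal elimination half-life and AUC0–24h.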

[6] = system: Cavia porcellus; assay: (§4) Half life period in guinea pig when given at a dose of 10 mg/kg perorally; format: ADME, organism-based; set-up: dose 10 mg/kg, route oral; details: in vivo, po; in short: as §2
[7] = as §4; format: ADME, organism-based, Cavia porcellus; set-up: dose 10 mg/kg, route oral; details: in vivo, po; in short: as §2
[8] = biological target: Substance-P receptor (Cavia porcellus, UniProt P30547); assay: In vitro relative antagonist potency towards guinea pig Tachykinin receptor 1; format: functional; details: read-out: pA2 (converted)
Sequence of Substance-P receptor (Cavia porcellus, UniProt P30547) (P30547 whole entry): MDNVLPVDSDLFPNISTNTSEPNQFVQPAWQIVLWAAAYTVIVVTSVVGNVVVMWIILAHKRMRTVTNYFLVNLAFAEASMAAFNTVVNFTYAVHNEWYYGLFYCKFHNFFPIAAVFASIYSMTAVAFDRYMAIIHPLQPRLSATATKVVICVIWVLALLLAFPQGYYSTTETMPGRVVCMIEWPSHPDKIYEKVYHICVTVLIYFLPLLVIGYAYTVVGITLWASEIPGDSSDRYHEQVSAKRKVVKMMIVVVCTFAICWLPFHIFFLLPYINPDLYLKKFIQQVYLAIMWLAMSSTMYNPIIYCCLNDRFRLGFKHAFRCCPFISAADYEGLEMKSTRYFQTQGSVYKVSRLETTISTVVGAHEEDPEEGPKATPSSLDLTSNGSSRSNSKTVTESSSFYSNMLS

[9] = system: Saimiri sciureus; assay: In vivo Effective peroral dose which inhibits Beta-ala8-Neurokinin A induced bronchoconstriction (dynamic compliance) in squirrel monkey; details: in Primates, po
[10] = Half life period in guinea pig when given at a dose of 3 mg/kg intravenously; format: ADME, organism-based, Cavia porcellus; set-up: dose 3 mg/kg, route intravenous; details: in vivo, iv; in short: as §3
[11] = system: Cavia porcellus; assay: (§5) Plasma concentration in Blood of guinea pig when given at a dose of 10 mg/kg perorally; format: ADME, organism-based; set-up: dose 10 mg/kg, route oral; details: in vivo, po; in short: as §2
[12] = as §5; format: ADME, organism-based, Cavia porcellus; set-up: dose 10 mg/kg, route oral; details: plasma, po; in short: as §2
[13] = Area Under the concentration-time curve from zero time to 24 hr in guinea pig when given at a dose of 10 mg/kg perorally (cremophor); format: ADME, organism-based, Cavia porcellus; set-up: time < 24 hr, dose 10 mg/kg, route oral; details: in vivo, po; in short: as §2
[14] = Area Under the concentration-time curve from zero time to 24 hr in guinea pig when given at a dose of 10 mg/kg perorally (Microemulsion); format: ADME, organism-based, Cavia porcellus; set-up: time < 24 hr, dose 10 mg/kg, route oral; details: in vivo, po; in short: as §2
[15] = system: Saimiri sciureus; assay: In vivo Effective peroral dose which inhibits Beta-ala8-Neurokinin A induced bronchoconstriction (airways resistance) in squirrel monkey; details: in Primates, po

Ki [1] | Ki [2] | F [3] | Kb [4] | AUC at 24 h [5] | T1/2 [6] | half-life [7] | Kb [8] | half-life [10] | Cmax [11] | Cmax [12] | AUC at 24 h [13] | AUC at 24 h [14] | SMILES | ED50 [9] | ED50 [15]
18.2 nM | 182 nM |  |  |  |  |  |  |  |  |  |  |  | CN(C(=O)c1cc(C(F)(F)F)cc(C(F)(F)F)c1)[C@H](/C=C/C(=O)N[C@H]1CCCCNC1=O)Cc1ccc(Cl)c(Cl)c1 |  | 
4.17 nM | 9.55 nM | 41% and 17.4% | 53.7 nM | 4690 ng·h/mL | 5.4 h | 3.8 h | 11.7 nM | 4.2 h | 415 ng/mL | 600 ng/mL | 2710 ng·h/mL | 6380 ng·h/mL | CN(C(=O)c1cc(C(F)(F)F)cc(C(F)(F)F)c1)[C@@H](/C=C/C(=O)N[C@@H]1CCCCNC1=O)Cc1ccc(Cl)c(Cl)c1 [DNK333] | 2.8 mg/kg | 1 mg/kg
8.71 nM | 102 nM |  |  |  |  |  |  |  |  |  |  |  | CN(C(=O)c1cc(C(F)(F)F)cc(C(F)(F)F)c1)[C@@H](/C=C/C(=O)N[C@H]1CCCCNC1=O)Cc1ccc(Cl)c(Cl)c1 |  | 
0.832 nM | 457 nM |  |  |  |  |  |  |  |  |  |  |  | CN(C(=O)c1cc(C(F)(F)F)cc(C(F)(F)F)c1)[C@H](/C=C/C(=O)N[C@@H]1CCCCNC1=O)Cc1ccc(Cl)c(Cl)c1 |  | 
